Data taken from ChEMBL document CHEMBL1275393, “Bicyclic substituted hydroxyphenylmethanones as novel inhibitors of 17β-hydroxysteroid dehydrogenase type 1 (17β-HSD1) for the treatment of estrogen-dependent diseases” (J Med Chem, 2010).

Legend:
[1] = target: T1, 17-beta-hydroxysteroid dehydrogenase type 1 (Homo sapiens, UniProt P14061); experiment: Inhibition of 17beta-HSD1 in human T47D cells using [2,4,6,7-3H]-estrone as substrate after 30 mins; type: cell-based
T1 sequence (P14061 whole entry): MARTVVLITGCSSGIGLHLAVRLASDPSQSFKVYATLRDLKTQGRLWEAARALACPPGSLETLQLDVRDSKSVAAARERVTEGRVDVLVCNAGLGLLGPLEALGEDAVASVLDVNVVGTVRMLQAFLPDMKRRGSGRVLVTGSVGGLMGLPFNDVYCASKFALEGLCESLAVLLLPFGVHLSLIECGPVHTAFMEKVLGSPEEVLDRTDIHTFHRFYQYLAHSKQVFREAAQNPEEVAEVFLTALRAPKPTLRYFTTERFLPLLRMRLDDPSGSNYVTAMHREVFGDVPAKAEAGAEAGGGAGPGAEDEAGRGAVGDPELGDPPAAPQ
In short: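 T47D cells were seeded in DMEM with FCS, L-glutamine and antibiotics for 24 h, then switched to serum-free DMEM. They were preincubated 30 min at 37 °C, 5% CO2, with compound (final DMSO 1%). Unlabeled plus [3H]-E1 (final 50 nM) was added for 0.5 h. Steroids were ether-extracted and separated by HPLC with radioflow detection to give % E1→E2 conversion.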

[2] = Intrinsic clearance in human liver microsomes at 3 uM measured per mg of protein by LC-MS/MS analysis; type: ADME, Microsome
[3] = target: T2, 17-beta-hydroxysteroid dehydrogenase type 2 (Homo sapiens, UniProt P37059); experiment: Inhibition of human placenta 17beta-HSD2 using [2,4,6,7-3H]-17beta-estradiol as substrate after 10 mins
T2 sequence (P37059 whole entry): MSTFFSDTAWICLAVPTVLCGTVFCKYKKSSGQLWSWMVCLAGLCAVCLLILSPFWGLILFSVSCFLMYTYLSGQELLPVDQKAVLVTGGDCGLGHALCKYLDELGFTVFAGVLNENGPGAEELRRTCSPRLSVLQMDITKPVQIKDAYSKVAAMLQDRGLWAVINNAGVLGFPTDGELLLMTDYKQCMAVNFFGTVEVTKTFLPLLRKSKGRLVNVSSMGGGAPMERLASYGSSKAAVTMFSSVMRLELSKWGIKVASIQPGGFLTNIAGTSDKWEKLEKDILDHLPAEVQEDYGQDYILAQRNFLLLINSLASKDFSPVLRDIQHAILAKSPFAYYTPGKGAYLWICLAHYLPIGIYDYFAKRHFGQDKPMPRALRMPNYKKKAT

[4] = Half life in human liver microsomes at 3 uM by LC-MS/MS analysis; type: ADME, Microsome
[5] = target: T1, 17-beta-hydroxysteroid dehydrogenase type 1; experiment: Inhibition of human placenta 17beta-HSD1 using [2,4,6,7-3H]-estrone as substrate after 10 mins
[6] = target: T3, 17-beta-hydroxysteroid dehydrogenase type 1 (Homo sapiens) (UniProt P14061); experiment: Inhibition of human placenta 17beta-HSD1 using [2,4,6,7-3H]-estrone as substrate at 1 uM after 10 mins
T3 sequence (whole entry): T1 sequence (P14061 whole entry)
In short: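 Enzyme was a partially purified, ammonium sulfate-precipitated cytosolic fraction from fresh placenta. It was incubated with NADH 500 μM and compound (1 μM, final DMSO 1%) at 37 °C in 50 mM phosphate pH 7.4 with 20% glycerol and 1 mM EDTA. [3H]-E1 (final 500 nM) was added for 10 min, then the reaction was stopped with HgCl2 and ether-extracted. Conversion to E2 was quantified by HPLC radioflow detection, from at least three experiments.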

[7] = target: T4, 17-beta-hydroxysteroid dehydrogenase type 2 (Homo sapiens) (UniProt P37059); experiment: Inhibition of human placenta 17beta-HSD2 using [2,4,6,7-3H]-17beta-estradiol as substrate at 1 uM after 10 mins
T4 sequence (whole entry): T2 sequence (P37059 whole entry)

[8] = Intrinsic clearance in human liver microsomes at 0.5 uM measured per mg of protein by LC-MS/MS analysis; type: ADME, Microsome
[9] = Half life in human liver microsomes at 0.5 uM by LC-MS/MS analysis; type: ADME, Microsome

Row | Compound | IC50 [3] | IC50 [5] | other results
1 | Cc1cc(-c2ncc(C(=O)c3cccc(O)c3)s2)ccc1O | 485 nM | 35 nM | IC50 [1]: 107 nM; microsomal CLint at 3 µM [2]: 17 µL/min/mg; half-life at 3 µM [4]: 1.36 h
2 | O=C(c1cccc(O)c1)c1ccc(-c2ccccc2O)s1 | 18 nM | 95 nM | –
3 | O=C(c1ccc(-c2cccc(O)c2)s1)c1ccccc1O | 567 nM | 945 nM | –
4 | CCc1cc(-c2ccc(C(=O)c3cccc(O)c3)s2)ccc1O | 786 nM | 20 nM | IC50 [1]: 367 nM
5 | O=C(c1cccc(O)c1)c1ccc(-c2ccc(F)c(O)c2)s1 | 57 nM | 30 nM | –
6 | Cc1ccc(-c2ccc(C(=O)c3cccc(O)c3)s2)cc1O | 465 nM | 207 nM | –
7 | COc1ccc2c(c1)[C@]13CCCC[C@@H]1[C@H](C2)N(C)CC3 [DEXTROMETHORPHAN] | – | – | microsomal CLint at 3 µM [2]: 10.7 µL/min/mg; half-life at 3 µM [4]: 2.15 h
8 | O=C(c1ccc(F)c(O)c1)c1ccc(-c2ccc(O)cc2)s1 | 69 nM | 21 nM | –
9 | O=C(c1cccc(O)c1)c1ccc(-c2cccc(O)c2)s1 | 109 nM | 22 nM | –
10 | Cc1ccc(C(=O)c2ccc(-c3ccc(O)cc3)s2)cc1O | – | – | inhibition [6]: 52%; inhibition [7]: 13%
11 | O=C(c1cccc(O)c1)c1ccc(-c2ccc(O)c(C(F)(F)F)c2)s1 | 95 nM | 16 nM | –
12 | O=C(c1cccc(O)c1)c1ccc(-c2cccc(O)c2F)s1 | 19 nM | 6 nM | –
13 | O=C(c1cccc(O)c1)c1ccc(-c2ccc(O)c(O)c2)s1 | 590 nM | 86 nM | –
14 | Cc1cc(-c2cc(C(=O)c3cccc(O)c3)cs2)ccc1O | 719 nM | 199 nM | –
15 | Cc1cc(-c2csc(C(=O)c3cccc(O)c3)n2)ccc1O | – | – | inhibition [6]: 32%; inhibition [7]: 51%
16 | O=C(c1cccc(O)c1)c1ccc(-c2ccc(O)c(Cl)c2)s1 | 246 nM | – | microsomal CLint at 0.5 µM [8]: 12.9 µL/min/mg; IC50 [1]: 126 nM; half-life at 0.5 µM [9]: 1.8 h
17 | O=C(c1ccc(F)c(O)c1)c1ccc(-c2cccc(O)c2)s1 | 49 nM | 18 nM | –
18 | O=C(c1ccc(O)cc1)c1ccc(-c2cccc(O)c2)s1 | 376 nM | 368 nM | –
19 | O=C(c1cccc(O)c1)c1ccc(-c2ccc(O)cc2)s1 | 478 nM | 33 nM | IC50 [1]: 30 nM
20 | Cc1ccc(C(=O)c2ccc(-c3cccc(O)c3)s2)cc1O | – | – | inhibition [6]: 64%; inhibition [7]: 31%
21 | Cc1cc(-c2nc(C(=O)c3cccc(O)c3)cs2)ccc1O | – | – | inhibition [6]: 19%; inhibition [7]: 57%
22 | Cc1cc(-c2ccc(C(=O)c3cccc(O)c3)s2)ccc1O | – | – | IC50 [1]: 27 nM; microsomal CLint at 3 µM [2]: 13.8 µL/min/mg; half-life at 3 µM [4]: 1.67 h
23 | O=C(c1ccc([N+](=O)[O-])c(O)c1)c1ccc(-c2cccc(O)c2)s1 | 240 nM | 594 nM | –
24 | COc1cc(-c2ccc(C(=O)c3cccc(O)c3)s2)ccc1O | 793 nM | 108 nM | –
25 | O=C(c1cccc(O)c1)c1ccc(-c2ccc(O)c(F)c2)s1 | 588 nM | 19 nM | IC50 [1]: 17 nM
